Laboratory results taken from ChEMBL document CHEMBL4680111, “Target Validation and Identification of Novel Boronate Inhibitors of the Plasmodium falciparum Proteasome” (J Med Chem, 2018).
Activity calls are given as the source filed them. The rule behind the calls is not given here.

How the values were obtained:
[1] = target: Proteasome Macropain subunit (Homo sapiens) (UniProt P49721); experiment: Binding affinity to human 20S constitutive proteasome beta 2 subunit assessed as half-life using fluorogenic peptide Ac-WLR-AMC as substrate in presence of PA28alpha by fluorescence based microplate reader assay
[2] = target: T1, Proteasome Macropain subunit MB1 (Homo sapiens, UniProt P28074); experiment: Binding affinity to human 20S constitutive proteasome beta 5 subunit assessed as equilibrium constant using fluorogenic peptide Ac-WLA-AMC as substrate in presence of PA28alpha by fluorescence based microplate reader assay
T1 sequence (P28074 whole entry): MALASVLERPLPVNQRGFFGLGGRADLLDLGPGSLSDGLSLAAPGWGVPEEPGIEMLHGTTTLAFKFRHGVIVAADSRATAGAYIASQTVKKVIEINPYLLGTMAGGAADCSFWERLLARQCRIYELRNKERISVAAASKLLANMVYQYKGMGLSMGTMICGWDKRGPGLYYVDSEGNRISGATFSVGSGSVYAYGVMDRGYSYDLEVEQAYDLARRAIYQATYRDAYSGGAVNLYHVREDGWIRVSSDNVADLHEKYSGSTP

[3] = Binding affinity to Plasmodium falciparum 20S proteasome beta 5 subunit assessed as equilibrium constant using fluorogenic peptide Ac-WLA-AMC as substrate in presence of PA28alpha by fluorescence based microplate reader assay
[4] = target: T2, Proteasome Macropain subunit MB1 (Homo sapiens) (UniProt P28074); experiment: Binding affinity to human 20S constitutive proteasome beta 5 subunit assessed as half-life using fluorogenic peptide Ac-WLA-AMC as substrate in presence of PA28alpha by fluorescence based microplate reader assay
T2 sequence (whole entry): T1 sequence (P28074 whole entry)

[5] = target: T3, Proteasome component C5 (Homo sapiens) (UniProt P20618); experiment: Inhibition of human 20S constitutive proteasome beta 1 subunit assessed as inhibition of BMV037 probe labeling at 1 uM incubated for 1 hr by SDS-PAGE analysis
T3 sequence (whole entry): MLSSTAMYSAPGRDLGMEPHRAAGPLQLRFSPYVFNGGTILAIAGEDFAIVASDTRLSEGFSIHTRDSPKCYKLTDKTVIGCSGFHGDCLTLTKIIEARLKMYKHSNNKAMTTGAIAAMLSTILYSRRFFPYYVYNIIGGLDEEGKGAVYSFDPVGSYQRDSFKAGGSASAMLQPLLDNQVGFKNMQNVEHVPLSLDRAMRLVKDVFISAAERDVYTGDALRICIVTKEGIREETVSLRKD
Outline: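 Purified human constitutive 20S (20 nM) was treated with compound at 37°C for 1 h, then labelled with 10 µM BMV037 at 37°C for 2 h. Samples were run on 10% Bis-Tris gel with MOPS buffer, and active subunits were detected by Cy5 fluorescence scan.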

Chain of Proteasome Macropain subunit (Homo sapiens) (P49721 whole entry): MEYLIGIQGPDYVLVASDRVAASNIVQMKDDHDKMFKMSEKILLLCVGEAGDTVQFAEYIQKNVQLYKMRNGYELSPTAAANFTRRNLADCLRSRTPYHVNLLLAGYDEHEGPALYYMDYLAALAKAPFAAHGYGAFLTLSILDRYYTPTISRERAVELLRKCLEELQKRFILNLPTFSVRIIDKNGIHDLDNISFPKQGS

Row | SMILES | T1/2 [1] [min] | Ki [2] [nM] | Ki [3] [nM] | T1/2 [4] [min] | inhibition [5]
1 | CC(C)C[C@H](NC(=O)[C@H](Cc1ccccc1)NC(=O)Cc1ccc(O)cc1)B(O)O | 2 | 0.13 | 4.3 | 106 | 
2 | Cc1ccc(S(=O)(=O)N[C@@H](CC(=O)NCC(C)(C)C)C(=O)N[C@@H](Cc2ccccc2)C(=O)N[C@@H](CC(C)C)B(O)O)cc1 |  |  |  |  | inactive
